SMILES strings stand for the structures. Active and inactive are the calls of the source. The calls are words filed in the database; no cut-off is given here.

Data set [1] in a line: Antioxidant activity assessed as reduction of Cu2+ to Cu+ measured as copper (I) level at 1 uM measured for 1 hr. It is filed as functional. An outline of the steps: (§1)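 Copper-reducing assay: compounds in ethanol mixed with 0.5 mM CuCl2 and 0.75 mM neocuproine (Cu+ chelator) in 10 mM phosphate buffer. Absorbance at 454 nm read for 1 h; reducing capacity expressed in μM. Trolox as reference; mean ± SD of three experiments.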

The test system of data set [2] is RAW264.7. Kind of data set: Inhibition of hydrogen peroxide level in RANKL-treated mouse RAW264.7 cells at 10 uM by DHR fluorescence intensity assay. It counts as functional, cell-based.
Data set [3] relates to HepG2. In words: Antioxidant activity against […]-induced intracellular oxidative stress in human HepG2 cells assessed as DCF fluorescence intensity at 1 to 10 uM. It is filed as functional, cell-based. An outline of the steps:
(§2)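 HepG2 cells cultured 24 h in DMEM, then given compounds (1–10 μM, in DMSO) for 30 min and washed. Stress induced in HBSS with 60 μM AAPH or 1 mM H2O2 for 30 min. DCFH-DA added at 40 μM final, 30 min at 37 °C in the dark; DCF read at Ex 485/Em 535 nm. Trolox 10 μM as reference; % of untreated cells, n = 3.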

Data set [4] in a line: Antioxidant activity assessed as trolox equivalents of peroxyl radical scavenging activity at 1 uM by ORAC assay. It is filed as functional. An outline of the steps:
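ORAC: fluorescein (40 nM final) exposed to AAPH (20 mM final) as peroxyl radical source, fluorescence recorded every 2 min relative to the initial reading. Net area under the decay curve versus blank computed and expressed as Trolox equivalents, with Trolox at 1 μM as reference; three experiments.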

In data set [5] the test system is RAW264.7. In words: Inhibition of RANKL-induced superoxide anion level in mouse RAW264.7 cells at 10 uM by DHE fluorescence intensity assay (reference value: 176.7%); values are per cent of control.
Data set [6] deals with RAW264.7. Kind of data set: Antiosteoporotic activity in mouse RAW264.7 cells assessed as inhibition of RANKL-induced osteoclastogenesis measured as reduction in TRAP activity for 5 days by ELISA. It counts as functional, cell-based. In a few lines: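 RAW 264.7 cells differentiated 5 days with 50 ng/mL RANKL plus test samples, medium changed every 2 days. Cells then washed with ice-cold PBS, fixed in 3.5% formaldehyde (10 min) and ethanol–acetone 1:1 (1 min). They were incubated 1 h in 50 mM citrate pH 4.5 with 10 mM sodium tartrate and 6 mM PNPP, stopped in 0.1 N NaOH, A405. Expressed as % of untreated control; n = 3.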
A general note: ELISA stands for enzyme-linked immunosorbent assay.

The subject of data set [7] is RAW264.7. Kind of data set: Inhibition of RANKL-induced ROS generation in mouse RAW264.7 cells at 10 uM by DCF fluorescence intensity assay (reference value: 143.7%); values are per cent of control.
For data set [8], the system named is HepG2. Kind of data set: Antioxidant activity against H2O2-induced intracellular oxidative stress in human HepG2 cells assessed as DCF fluorescence intensity at 1 to 10 uM. It is filed as functional, cell-based. An outline of the steps: as §2
Data set [9] deals with RAW264.7. In words: Cytotoxicity against mouse RAW264.7 cells at 1 to 10 uM for 5 days by MTT assay. It counts as cell-based. To be noted: raw264.7, 120 h. In a few lines:
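MTT assay: RAW 264.7 cells (2 × 10^4 cells/mL) in DMEM with 10% FBS at 37 °C, 5% CO2, treated with 1–10 μM samples for 5 days. MTT then added for 1 h at 37 °C, formazan dissolved in DMSO, A570 read; percentage proliferation calculated.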
In general terms: Tetrazolium dyes change colour on reduction, which living cells bring about.

Data set [10] relates to RAW264.7. Kind of data set: Antiosteoporotic activity in mouse RAW264.7 cells assessed as inhibition of RANKL-induced osteoclastogenesis measured as reduction in TRAP number for 5 days by light microscopy. It is filed as functional, cell-based. In a few lines: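 RAW 264.7 cells seeded at 3 × 10^4/well and given test samples in differentiation medium with 50 ng/mL RANKL, changed every 2 days, for 5 days. Cells fixed in 3.5% formaldehyde 10 min and stained 1 h at 37 °C with a leukocyte acid phosphatase kit. TRAP-positive cells with ≥3 nuclei counted by light microscopy. Expressed as % of RANKL-treated cells; mean ± SD, n = 3.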

Data set [11] in a line: Antioxidant activity assessed as reduction of Cu2+ to Cu+ measured as copper (I) level at 10 uM measured for 1 hr (reference value: 2.1 uM). It is filed as functional. In a few lines: as §1

As for `Cc1c(C)c2c(c(C)c1O)CCC(C)(C(=O)O)O2` (stereo not given), in [1], the Activity was determined as 1.5 µM.

Consider `COc1cc2ccc(=O)oc2cc1O` [SCOPOLETIN], for which the inhibition entry in the data set with RAW264.7 [2] is “inactive”. Also, the result (in the data set with HepG2 [3]; in the data set with HepG2 [8]; in data set [1]) was Active. Also, the values for the Activity (in [4]; with RAW264.7 [9]) were 3.3 equiv and “Non-toxic”, respectively. Further, the level, % of control at 10 µM with RAW264.7 [5] turned out to be 158%; in the data set on RAW264.7 [7], 132%. Moreover, the inhibition result in the data set with RAW264.7 [6] and with RAW264.7 [10] was “Dose-dependent effect” each time.

Turning to `COc1cc2ccc(=O)oc2cc1O[C@@H]1O[C@H](CO)[C@@H](O)[C@H](O)[C@H]1O` [SCOPOLIN], the inhibition result in the data set with RAW264.7 [2] was “inactive”. Further, the Activity in data set [4] was 0.4 equiv; with RAW264.7 [9] it was “Non-toxic”. The figures for the level, % of control at 10 µM in the data set on RAW264.7 [5] and in the data set with RAW264.7 [7] were 149% and 127%, respectively. For the same molecule, the inhibition result with RAW264.7 [6] and in the data set on RAW264.7 [10] was “Dose-dependent effect” throughout. Besides, the result with HepG2 [8] was Active. Also, in data set [11], the result was inactive.
